Data taken from paper PMC9294072 (ACS chemical biology, 2022).
Where no end group is shown, it is not given here. [ ]: non-standard residue; d: D form. Arg(Me2a) = CN(C)C(=N)NCCC[C@H](N)C(=O)O; Arg(Me2s) = CN=C(NC)NCCC[C@H](N)C(=O)O; pS = N[C@@H](COP(=O)(O)O)C(=O)O

Experiments:
[1] = biological target: T1, hNatD (Homo sapiens, UniProt Q86UY6); experiment: Continuous fluorescence-based acetylation assay; format: biochemical; conditions: for fold reduction in kcat/Km compared to H4-5 / fold decrease in kcat compared to H4-5: normalized to wild-type H4-5
Summary of the method: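 hNatD activity monitored continuously by fluorescence at 25 °C. All components except peptide were preincubated for 10 min, then the reaction was started with varying peptide concentrations. For AcCoA characterization, the peptide substrate was fixed at 50 μM. Readings were taken at 400–415 nm and 460–485 nm. Signal was converted to CoA via a standard curve, and initial velocities were fit to Michaelis-Menten or substrate-inhibition models. Run at least in duplicate.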

[2] = biological target: T1, hNatD; experiment: MALDI-MS acetylation assay; format: biochemical; conditions: relative to wild-type H4-5
Summary of the method: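 Human NatD 50 nM with 50 µM AcCoA in 25 mM HEPES, 150 mM NaCl, pH 7.5, 25 °C. Reaction started by adding peptide in 2-fold dilutions. Cysteine peptides were pre-reduced with DTT and diluted in buffer containing 10 mM DTT. Timed aliquots were quenched 1:1 in 0.1% TFA and spotted with CHCA for MALDI-MS of acetylated product. Initial slopes were fitted to Michaelis-Menten or substrate-inhibition models, in duplicate.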

Row | Substance | fold reduction in kcat/Km compared to H4-5 ([1]; fluorescence assay) | fold decrease in kcat compared to H4-5 ([1]; fluorescence assay) | other results
1 | H4R3me2s: H4 pentapeptide with Arg3 symmetric dimethylation (SG[Arg(Me2s)]GK-NH2) | 17 fold |  | 
2 | H4R3me2a: H4 pentapeptide with Arg3 asymmetric dimethylation (SG[Arg(Me2a)]GK-NH2; UniProt P62805 2-6, looked up, fragment) | 8 fold |  | 
3 | G4S: oncohistone H4/H2A pentapeptide with G4S mutation (SGRSK-NH2) | 17 fold | 7 fold | 
4 | G2E: oncohistone H4/H2A pentapeptide with G2E mutation (SERGK-NH2) |  | 3 fold | 
5 | H4R3me1: H4 pentapeptide with Arg3 monomethylation (SG[Rme1]GK-NH2; UniProt P62805 2-6, looked up, fragment) | 3.6 fold |  | 
6 | H4K5ac: H4 pentapeptide with Lys5 acetylation (SGRGK(Ac)-NH2) |  |  | kinetic parameters relative to unmodified H4-5 (in words) ([1]; fluorescence assay, compared to H4-5): comparable kinetic parameters
7 | H2A-12: C-terminal truncated H2A synthetic peptide, 12 residues (SGRGKQGGKARA-NH2; UniProt P0C0S8 2-13, looked up, fragment) |  |  | fold reduction in kcat/Km compared to corresponding H4 peptides ([1]; H2A peptide vs H4 peptide of the same length): about 4 fold
8 | S1L: oncohistone H4/H2A pentapeptide with S1L mutation (LGRGK-NH2) |  | 5 fold | 
9 | CGRGK [S1C] |  |  | fold reduction in kcat/Km compared to H4-5 [2]: ~ 100 fold
10 | S1F: oncohistone H4/H2A pentapeptide with S1F mutation (FGRGK-NH2) |  |  | fold reduction in kcat/Km compared to H4-5 [2]: over 1,000 fold
11 | SGCGK [R3C] |  |  | fold reduction in kcat/Km compared to H4-5 [2]: 17 fold
12 | SGRGA |  |  | fold difference in kcat and kcat/Km compared to H4-5 ([1]; SMARCD2-derived pentapeptide vs H4-5 (also H2A-5)): less than 2 fold
13 | G4V: oncohistone H4/H2A pentapeptide with G4V mutation (SGRVK-NH2) |  | less than 2 fold | fold higher kcat/Km for G4V than G4D ([1]; G4V relative to G4D): 7 fold
14 | G4D: oncohistone H4/H2A pentapeptide with G4D mutation (SGRDK-NH2) |  | less than 2 fold | 
15 | R3Q: oncohistone H4/H2A pentapeptide with R3Q mutation (SGQGK-NH2) | 200 fold | 3 fold | 
16 | H4pS1: H4 pentapeptide with Ser1 phosphorylation ([pS]GRGK-NH2) | over 100 fold | 2.3 fold | 
17 | R3H: oncohistone H4/H2A pentapeptide with R3H mutation (SGHGK-NH2) | 6.5 fold | 1.5 fold | 
